One data set deals with AChE (Electrophorus electricus, UniProt O42275). In words: AChE inhibitory assay. Format: biochemical, Electroporus electricus.
In another data set the target is BuChE (Bos taurus, UniProt P32749). In words: BuChE inhibitory assay. Format: biochemical, bovine.
A short description of data set [1]: Neurotoxicity assay, cell viability by Neutral Red method. Format: cell-based, human. The following applies: human, SH-SY5Y neuroblastoma cells. An outline of the steps:
(§1)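 SH-SY5Y cells (passages 18–23) in DMEM with 5% FBS were seeded at 2×10^4 cells/well and grown 24 h at 37 °C, 5% CO2. Test compound came from a 1×10−2 M DMSO stock, freshly diluted in medium, and was applied for 24 h. Controls were medium alone and 120 mM K+ (death). Cells were PBS-washed, given neutral red for 3 h at 37 °C, extracted 20 min with acidified ethanol, and read at A540.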

Data set [2] concerns human neuroblastoma SH‐SY5Y cells. The data set is described as above. Format: cell-based. Particulars: SH‐SY5Y cells. In short, it runs like this: as §1

Bounds are passed on as bounds.

Sequence of AChE (O42275 24-633): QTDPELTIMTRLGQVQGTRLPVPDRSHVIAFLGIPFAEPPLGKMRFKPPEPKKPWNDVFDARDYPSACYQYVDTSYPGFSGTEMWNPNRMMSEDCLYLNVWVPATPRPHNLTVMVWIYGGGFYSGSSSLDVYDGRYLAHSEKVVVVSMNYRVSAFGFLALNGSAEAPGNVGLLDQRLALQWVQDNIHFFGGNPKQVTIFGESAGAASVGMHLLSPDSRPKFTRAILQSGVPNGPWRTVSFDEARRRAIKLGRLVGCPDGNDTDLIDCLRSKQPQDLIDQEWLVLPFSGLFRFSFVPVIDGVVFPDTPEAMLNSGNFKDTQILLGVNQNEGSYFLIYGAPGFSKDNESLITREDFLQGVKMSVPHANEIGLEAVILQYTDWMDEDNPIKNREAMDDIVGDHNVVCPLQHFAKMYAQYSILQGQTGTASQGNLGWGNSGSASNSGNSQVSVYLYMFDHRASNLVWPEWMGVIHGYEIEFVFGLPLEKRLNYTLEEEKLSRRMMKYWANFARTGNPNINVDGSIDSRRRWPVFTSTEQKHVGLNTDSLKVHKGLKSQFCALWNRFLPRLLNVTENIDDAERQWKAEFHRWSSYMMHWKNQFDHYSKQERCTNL
Sequence of BuChE (P32749 29-602): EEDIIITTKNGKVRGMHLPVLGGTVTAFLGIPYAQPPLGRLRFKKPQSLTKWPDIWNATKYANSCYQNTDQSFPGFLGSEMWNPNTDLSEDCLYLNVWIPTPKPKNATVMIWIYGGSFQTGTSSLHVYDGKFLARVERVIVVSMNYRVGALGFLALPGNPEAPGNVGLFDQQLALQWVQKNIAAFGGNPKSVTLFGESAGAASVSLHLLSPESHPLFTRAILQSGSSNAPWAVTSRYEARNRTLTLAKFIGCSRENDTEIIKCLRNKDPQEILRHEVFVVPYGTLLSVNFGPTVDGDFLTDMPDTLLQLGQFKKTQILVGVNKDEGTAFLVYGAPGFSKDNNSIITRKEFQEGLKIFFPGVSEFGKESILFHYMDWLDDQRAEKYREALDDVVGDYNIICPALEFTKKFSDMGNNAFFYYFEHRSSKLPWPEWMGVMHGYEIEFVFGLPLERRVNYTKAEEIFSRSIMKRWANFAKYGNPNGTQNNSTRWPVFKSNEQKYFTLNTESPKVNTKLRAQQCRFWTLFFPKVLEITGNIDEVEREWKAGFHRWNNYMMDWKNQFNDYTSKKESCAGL

One may read the IC50 as the concentration that inhibits the measured activity by half. A high value points to a need for much substance. Regarding `O=CNC1CC(c2ccccc2)Nc2c1ccc1cccnc21` (stereo not drawn) [4 a, N‐(2‐phenyl‐1,2,3,4‐tetrahydro‐1,10‐phenanthroline‐4‐yl) formamide], the IC50 at AChE is more than 500 µM.
As to `O=CNC1CC(c2ccccn2)Nc2c1ccc1cccnc21` (stereo not drawn) [4 b, N‐(2‐(pyridin‐2‐yl)‐1,2,3,4‐tetrahydro‐1,10‐phenanthroline‐4‐yl) formamide], the values for the IC50 against AChE and on BuChE were 143.66 ± 0.02 µM and 152.99 ± 0.01 µM, respectively.
Turning to `O=CNC1CC(c2cccnc2)Nc2c1ccc1cccnc21` (stereo not drawn) [4 c, N‐(2‐(pyridin‐3‐yl)‐1,2,3,4‐tetrahydro‐1,10‐phenanthroline‐4‐yl) formamide], the midpoint of inhibition against AChE, the IC50, lay at 140.2 ± 0.02 µM.
For orientation: viability means a read-out of living cells in per cent, often relative to untreated cells. As to `O=CNC1CC(c2ccncc2)Nc2c1ccc1cccnc21` (stereo not drawn) [4 d, N‐(2‐(pyridin‐4‐yl)1,2,3,4‐tetrahydro‐1,10‐phenanthroline‐4‐yl) formamide], the IC50 on AChE is 63.63 ± 0.01 µM. The IC50 on BuChE stood at 138.63 ± 0.01 µM. In data set [1], the half-maximal inhibitory concentration (IC50) at 24 h was determined as 5500 µM; the viability at 24 h, 10 µM is 132 ± 25.6%; the viability at 24 h, 1 mM is 102 ± 18.9%. Further, in data set [2], the “Cytotoxicity (in words)” value is reported as “non‐cytoxicity”.
The compound `COc1ccc(C2CC(NC=O)c3ccc4cccnc4c3N2)cc1` (stereo not drawn) [4 e, N‐(2‐(4‐methoxyphenyl)‐1,2,3,4‐tetrahydro‐1,10‐phenanthroline‐4‐yl) formamide] had an IC50 against AChE of 362.11 ± 0.03 µM. Moreover, in data set [1], the IC50 at 24 h amounted to 3700 µM; the viability at 24 h, 10 µM worked out at 119 ± 6.4%; the viability at 24 h, 1 mM is 78.5 ± 12.5%.
For `O=CNC1CC(c2ccc([N+](=O)[O-])cc2)Nc2c1ccc1cccnc21` (stereo not drawn) [4 g, N‐(2‐(4‐nitrophenyl)‐1,2,3,4‐tetrahydro‐1,10‐phenanthroline‐4‐yl) formamide], on AChE, the IC50 stood at 96.52 ± 0.01 µM. For the same compound, in data set [1], the IC50 at 24 h is 300 µM; the viability at 24 h, 10 µM turned out to be 116 ± 5%; the viability at 24 h, 1 mM came to 21.9 ± 3.9%. Besides, in data set [2], the “Cytotoxicity (in words)” value is given as “non‐cytoxicity”.
Consider `Nc1cccc2cccnc12` [8‐amino‐quinoline, reference compound], for which the IC50 against AChE worked out at 171.56 ± 0.01 µM; at BuChE, 195.08 ± 0.02 µM.

These data come from PMC6528641 (ChemistryOpen, 2019).
